# From PubChem BioAssay AID720717 (ICCB-Longwood Screening Facility, Harvard Medical School, 2013)
# Hit rate of the full screen: of about 51,000 compounds, about 150 (0.29%) were called active. The full list was thinned out, with actives kept by preference. Values without a mark were called inactive.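 How the source made its calls: active means both repeat wells score below -2 in polarization z-score versus plate sample wells, excluding overly bright wells; inactive means the rest.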
# Tested on: LANA (ORF73) N-terminal peptide binding to nucleosomes, Human herpesvirus 8
# Experiment: LANA N-terminal peptide–nucleosome interaction blockers – biochemical, fluorescence polarization, FITC-LANA1-23, chicken nucleosomes, primary screen (AID 720717)
# Conditions: FITC-LANA1-23 / chicken nucleosome fluorescence polarization; hits give low values
# In short: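 test system = FITC-LANA peptide and chicken nucleosomes | amount = 240 nM purified chicken nucleosomes (480 nM peptide binding sites), final | reagent = 50 nM FITC-LANA1-23 probe | medium = TEN-BT buffer, pH 7.5 | doses = single compound addition by pin transfer, 100 nL per well | timing = 10–45 min, room temperature | detection = fluorescence polarization | repeats = duplicate plates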
row,Compound,z-score
1,CC1(C)CC(Nc2nc(Cl)c(C#N)c(Cl)c2Cl)CC(C)(C)N1,-1.52
2,O=C(c1ccccc1)c1cc(Cl)ccc1NC(=O)C(F)(F)F,-0.891
3,CCOC(=O)c1sc2nc3c(cc2c1N)CN(C)CC3,0.365
4,Cc1cccc(NC(=O)OC2CN3CCC2CC3)c1 (stereo not given),-0.799
5,CN1CCc2c(c(S)[nH]c(=S)c2C#N)C1,-3.73 (active)
